In brackets after ≈: the same amount, converted by molar mass.
What was measured:
Staphylococcus aureus [1] = assay: In vitro antibacterial activity against staphylococcus aureus FDA 209P JC-1,Sa(F)(gram-positive); assay type: functional
How it was run: (§1)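 MIC by serial 2-fold agar dilution on Mueller–Hinton agar; inoculum about 10^6 CFU/mL; MIC taken as lowest concentration preventing visible growth after 18 h at 37 °C.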

Escherichia coli [2] = assay: In vitro antibacterial activity against Escherichia coli KC-14, Ec(K), (gram-negative); assay type: functional; how it was run: as §1
Enterococcus faecalis [3] = assay: In vitro antibacterial activity against Enterococcus faecalis IID 682,[…],(gram-positive); assay type: functional; how it was run: as §1
Escherichia coli [4] = assay: In vitro antibacterial activity against Escherichia coli NIHJ JC-2,(gram-negative)
Pseudomonas aeruginosa [5] = assay: In vitro antibacterial activity against Pseudomonas aeruginosa E-2,Pa(E),(gram-negative); assay type: functional; how it was run: as §1
Pseudomonas aeruginosa [6] = assay: In vitro antibacterial activity against Pseudomonas aeruginosa IFO 3445,Pa(I),(gram-negative); assay type: functional; how it was run: as §1
[7] = tested on: Staphylococcus epidermidis; assay: In vitro antibacterial activity against staphylococcus epidermidis IAM 1296, (gram-positive); assay type: functional; how it was run: as §1
Klebsiella pneumoniae = assay: In vitro antibacterial activity against klebsiella pneumoniae B54,Kp,(gram-negative); assay type: functional
Staphylococcus aureus [8] = assay: In vitro antibacterial activity against staphylococcus aureus IID 803,(gram-positive); assay type: functional; how it was run: as §1
Escherichia coli [9] = assay: In vitro antibacterial activity was measured against nalidixic acid resistant strain 7 from Escherichia coli KC-14; assay type: functional
How it was run: (§2)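 MIC by serial 2-fold agar dilution on Mueller–Hinton agar, inoculum about 10^6 CFU/mL. Plates were incubated 37 °C for 18 h. MIC was the lowest concentration preventing visible growth.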

Escherichia coli [10] = assay: In vitro antibacterial activity was measured against nalidixic acid resistant strain 2 from Escherichia coli KC-14; assay type: functional; how it was run: as §2
Escherichia coli [11] = assay: In vitro antibacterial activity was measured against nalidixic acid resistant strain 3 from Escherichia coli KC-14; assay type: functional; how it was run: as §2
Escherichia coli [12] = assay: In vitro antibacterial activity was measured against nalidixic acid resistant strain 4 from Escherichia coli KC-14; assay type: functional; how it was run: as §2
Escherichia coli [13] = assay: In vitro antibacterial activity was measured against nalidixic acid resistant strain 6 from Escherichia coli KC-14; assay type: functional; how it was run: as §2
Escherichia coli [14] = assay: In vitro antibacterial activity was measured against nalidixic acid resistant strain 5 from Escherichia coli KC-14; assay type: functional; how it was run: as §2
Escherichia coli [15] = assay: In vitro antibacterial activity was measured against nalidixic acid resistant strain 1 from Escherichia coli KC-14; assay type: functional; how it was run: as §2
Enterococcus faecalis [16] = assay: In vitro antibacterial activity against Enterococcus faecalis IID 682,Ef.([…]); assay type: functional; how it was run: as §1

Row | Structure (SMILES) | MIC (Staphylococcus aureus [1]) | MIC (Escherichia coli [2]) | MIC (Enterococcus faecalis [3]) | MIC (Escherichia coli [4]) | MIC (Pseudomonas aeruginosa [5]) | MIC (Pseudomonas aeruginosa [6]) | MIC [7] | MIC (Klebsiella pneumoniae) | MIC (Staphylococcus aureus [8]) | MIC (Escherichia coli [9]) | MIC (Escherichia coli [10]) | MIC (Escherichia coli [11]) | MIC (Escherichia coli [12]) | MIC (Escherichia coli [13]) | MIC (Escherichia coli [14]) | MIC (Escherichia coli [15]) | MIC (Enterococcus faecalis [16])
1 | O=C(O)c1c(=O)c2cc(F)c(N3C[C@H](O)[C@@H](O)C3)c3c2n2c(csc12)CO3 | 1.56 µg/mL (≈ 3.98 µM) | 3.13 µg/mL (≈ 7.98 µM) | > 25 µg/mL | 3.13 µg/mL (≈ 7.98 µM) | > 25 µg/mL | > 25 µg/mL | > 25 µg/mL | 1.56 µg/mL (≈ 3.98 µM) | 1.56 µg/mL (≈ 3.98 µM) |  |  |  |  |  |  |  | 
2 | C[C@@H]1CN(c2c(F)cc3c(=O)c(C(=O)O)c4scc5n4c3c2OC5)C[C@H](C)N1.Cl | 0.2 µg/mL | 0.1 µg/mL | 0.78 µg/mL | 0.2 µg/mL | 3.13 µg/mL | 3.13 µg/mL | 0.39 µg/mL | 0.39 µg/mL | 0.2 µg/mL |  |  |  |  |  |  |  | 
3 | CSc1c(F)cc2c(=O)c(C(=O)O)c3scc4n3c2c1OC4 | 0.2 µg/mL (≈ 0.593 µM) | 0.2 µg/mL (≈ 0.593 µM) | 3.13 µg/mL (≈ 9.28 µM) | 0.39 µg/mL (≈ 1.16 µM) | 3.13 µg/mL (≈ 9.28 µM) | 1.56 µg/mL (≈ 4.62 µM) | 0.2 µg/mL (≈ 0.593 µM) | 0.39 µg/mL (≈ 1.16 µM) | 0.1 µg/mL (≈ 0.296 µM) |  |  |  |  |  |  |  | 
4 | O=C(O)c1c(=O)c2cc(F)c(N3CCC(O)C3)c3c2n2c(csc12)CO3 (centres undefined) | 0.025 µg/mL (≈ 0.0664 µM) | 0.05 µg/mL (≈ 0.133 µM) | 0.2 µg/mL (≈ 0.531 µM) | 0.05 µg/mL (≈ 0.133 µM) | 0.39 µg/mL (≈ 1.04 µM) | 0.39 µg/mL (≈ 1.04 µM) | 0.2 µg/mL (≈ 0.531 µM) | 0.05 µg/mL (≈ 0.133 µM) | 0.025 µg/mL (≈ 0.0664 µM) | 0.2 µg/mL (≈ 0.531 µM) | > 3.13 µg/mL | 0.78 µg/mL (≈ 2.07 µM) | 0.78 µg/mL (≈ 2.07 µM) | 0.39 µg/mL (≈ 1.04 µM) | 0.78 µg/mL (≈ 2.07 µM) | > 3.13 µg/mL | 
5 | O=C(O)c1c(=O)c2cc(F)c(N3CCCC3)c3c2n2c(csc12)CO3 | 0.025 µg/mL (≈ 0.0694 µM) | 0.2 µg/mL (≈ 0.555 µM) | 0.2 µg/mL (≈ 0.555 µM) | 0.2 µg/mL (≈ 0.555 µM) | 1.56 µg/mL (≈ 4.33 µM) | 1.56 µg/mL (≈ 4.33 µM) | 0.05 µg/mL (≈ 0.139 µM) | 0.2 µg/mL (≈ 0.555 µM) | 0.05 µg/mL (≈ 0.139 µM) |  |  |  |  |  |  |  | 
6 | O=C(O)c1c(=O)c2cc(F)c(N3CCSCC3)c3c2n2c(csc12)CO3 | 0.05 µg/mL (≈ 0.127 µM) | 0.39 µg/mL (≈ 0.994 µM) | 3.13 µg/mL (≈ 7.98 µM) | 0.39 µg/mL (≈ 0.994 µM) | 3.13 µg/mL (≈ 7.98 µM) | 6.25 µg/mL (≈ 15.9 µM) | 0.1 µg/mL (≈ 0.255 µM) | 0.39 µg/mL (≈ 0.994 µM) | 0.05 µg/mL (≈ 0.127 µM) |  |  |  |  |  |  |  | 
7 | O=C1CN(c2c(F)cc3c(=O)c(C(=O)O)c4scc5n4c3c2OC5)CCN1 | 3.13 µg/mL (≈ 8.04 µM) | 1.56 µg/mL (≈ 4.01 µM) | 3.13 µg/mL (≈ 8.04 µM) | 1.56 µg/mL (≈ 4.01 µM) | 6.25 µg/mL (≈ 16.1 µM) | 6.25 µg/mL (≈ 16.1 µM) | 12.5 µg/mL (≈ 32.1 µM) | 1.56 µg/mL (≈ 4.01 µM) | 1.56 µg/mL (≈ 4.01 µM) |  |  |  |  |  |  |  | 
8 | COc1c(F)cc2c(=O)c(C(=O)O)c3scc4n3c2c1OC4 | 0.2 µg/mL (≈ 0.623 µM) | 0.78 µg/mL (≈ 2.43 µM) | 6.25 µg/mL (≈ 19.5 µM) |  | 6.25 µg/mL (≈ 19.5 µM) | 3.13 µg/mL (≈ 9.74 µM) | 0.39 µg/mL (≈ 1.21 µM) | 0.2 µg/mL (≈ 0.623 µM) | 0.2 µg/mL (≈ 0.623 µM) |  |  |  |  |  |  |  | 6.25 µg/mL (≈ 19.5 µM)
9 | CC(=O)NC1CCN(c2c(F)cc3c(=O)c(C(=O)O)c4scc5n4c3c2OC5)C1 (centres undefined) | 0.2 µg/mL (≈ 0.479 µM) | 1.56 µg/mL (≈ 3.74 µM) | 0.78 µg/mL (≈ 1.87 µM) | 1.56 µg/mL (≈ 3.74 µM) | 6.25 µg/mL (≈ 15 µM) | 6.25 µg/mL (≈ 15 µM) | 0.78 µg/mL (≈ 1.87 µM) | 1.56 µg/mL (≈ 3.74 µM) | 0.1 µg/mL (≈ 0.24 µM) |  |  |  |  |  |  |  | 
10 | O=C(O)c1c(=O)c2cc(F)c(N3CCNCC3)c3c2n2c(csc12)CO3 | 0.39 µg/mL (≈ 1.04 µM) | 0.1 µg/mL (≈ 0.266 µM) | 0.78 µg/mL (≈ 2.08 µM) | 0.1 µg/mL (≈ 0.266 µM) | 0.78 µg/mL (≈ 2.08 µM) | 0.78 µg/mL (≈ 2.08 µM) | 1.56 µg/mL (≈ 4.16 µM) | 0.05 µg/mL (≈ 0.133 µM) | 0.39 µg/mL (≈ 1.04 µM) |  |  |  |  |  |  |  | 
11 | NC1CCN(c2c(F)cc3c(=O)c(C(=O)O)c4scc5n4c3c2OC5)C1 (centres undefined) | 0.2 µg/mL (≈ 0.533 µM) | 0.1 µg/mL (≈ 0.266 µM) | 0.78 µg/mL (≈ 2.08 µM) | 0.2 µg/mL (≈ 0.533 µM) | 0.78 µg/mL (≈ 2.08 µM) | 0.78 µg/mL (≈ 2.08 µM) | 0.78 µg/mL (≈ 2.08 µM) | 0.1 µg/mL (≈ 0.266 µM) | 0.39 µg/mL (≈ 1.04 µM) |  |  |  |  |  |  |  | 
12 | CCNCC1CCN(c2c(F)cc3c(=O)c(C(=O)O)c4scc5n4c3c2OC5)C1 (centres undefined) | 0.2 µg/mL (≈ 0.479 µM) | 0.39 µg/mL (≈ 0.934 µM) | 0.39 µg/mL (≈ 0.934 µM) |  | 3.13 µg/mL (≈ 7.5 µM) | 25 µg/mL (≈ 59.9 µM) | 0.1 µg/mL (≈ 0.24 µM) | 0.39 µg/mL (≈ 0.934 µM) | 0.2 µg/mL (≈ 0.479 µM) |  |  |  |  |  |  |  | 
